Laboratory results as given in PubChem BioAssay AID1019 (Sanford-Burnham Center for Chemical Genomics, 2008).
Hit rate of the full screen: of about 190,000 compounds, fewer than 10 were called active. Not all results are given here. Values without a mark were called inactive.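 How the source made its calls: active means over 50% inhibition of intestinal alkaline phosphatase at 20 µM in the single-dose screen; inactive means the rest.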

Tested on: alkaline phosphatase, intestinal [Bos taurus]
Test: IAP enzyme activity blockers – biochemical, bovine IAP, CDP-star luminescence, selectivity assay for TNAP inhibitor project, primary screen (AID 1019)
Details: purified bovine IAP, 30 min, at 20 µM, stronger effect = higher value
Method in brief: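 Incubation: 30 min reaction at room temperature / Material: purified bovine intestinal alkaline phosphatase (IAP) enzyme / Input: enzyme at 1/65,000,000 dilution / Dosing: 20 µM single dose / Signal: CDP-star luminescence signal / Reagent: CDP-star chemiluminescent phosphatase substrate, 30 µM final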

SMILES	inhibition [%]
CCCC(=O)OCC(=O)Nc1cc(Cl)ccc1[N+](=O)[O-]	12.7
O=C(COC(=O)CC1CC2CCC1C2)NC(=O)NC1CCCC1 (centres undefined)	-11.4
COC(=O)c1ccc(NC(=S)Nc2cccc(C)n2)cc1	0.2
COc1ccccc1NC(=O)c1cc(Cl)nnc1Cl	-4
O=C(CCc1ccc(S(=O)(=O)N2CCOCC2)cc1)NN=C1CCCCCCC1	5
O=C(COC(=O)CCCNC(=O)c1ccc(Cl)cc1)Nc1cc(Cl)ccc1Cl	33.8
COc1cccc(/C=N/NC(=O)CNC(=O)c2ccc(S(=O)(=O)N3CCOCC3)cc2)c1OC	16.1
CS(=O)(=O)Nc1ccc(C2=NN(S(C)(=O)=O)C(c3cccs3)C2)cc1 (centres undefined)	-11
O=C(COC(=O)c1ccc(O)cc1)Nc1nccs1	-1.9
COc1ccc(C(=O)NC2(C(F)(F)F)NC(=O)N(CCCc3ccccc3)C2=O)c(OC)c1OC (centres undefined)	-13
CCCCC1N2CC3([N+](=O)[O-])CN1CC([N+](=O)[O-])(C2)C3(C)C (centres undefined)	3.9
Cc1cc(F)ccc1S(=O)(=O)N1CCCOC1CNC(=O)C(=O)NCCC1=CCCCC1 (centres undefined)	6.4
CC(C)=C1C2CCC1C1C(=O)N(NC(=O)c3ccco3)C(=O)C21 (centres undefined)	41.2
Cc1csc(NC(=O)CSc2ccc(-c3ccc(F)cc3)nn2)n1	-3.9
CN(CC(=O)NCCc1ccccc1)S(=O)(=O)c1cnc[nH]1	5.2
O=S1(=O)CCC(NC(=S)SCc2ccccc2Br)C1 (centres undefined)	23.3
CCCCNC(=O)CCn1c(=O)c2ccccc2n(Cc2cc(C)ccc2C)c1=O	15.7
NC(=O)C1=C[C@H](c2csc3ccccc23)C[C@H](OCc2ccc(CO)cc2)O1	-16.7
S=C(NC1CCCCC1)NN1CCOCC1	-0.1
COc1ccccc1NC(=O)CCSc1nnc(-c2ccc(O)cc2)o1	3.5

SMILES	inhibition [%]
Nc1cccc(CCc2nc3ccccc3[nH]2)c1	12
O=[N+]([O-])c1ccc(NCCCO)c(C(F)(F)F)c1	-0.5
CC(C)c1nc2sc3c(c2c(=O)n1N)CC(C)(C)OC3	-5
O=C(Nc1cccc(C(F)(F)F)c1)c1cnccn1	5.6
COc1ccc(OCCCn2cccc2/C=C2/C(=N)N3OC(C)=CC3=NC2=O)cc1	13.7
CCOC12CC(C)(C)CC(C)(CC3=C1C(=O)CC(C)(C)C3)C2 (centres undefined)	-12.4
Cn1c(CCCOc2ccc(Cl)cc2Cl)n[nH]c1=S	25.8
CCCCN(CC)C(=S)Nc1ccc2nc3n(c(=O)c2c1)CCCCC3	-16.6
O=C(CCc1ccccc1)NCCc1cccs1	1.2
O=C(NN1C(=O)C2C3C=CC(O3)C2C1=O)c1ccccc1 (centres undefined)	-0.3
CN(C(=O)CSc1nnc(-c2c[nH]c3ccccc23)o1)C1CCS(=O)(=O)C1 (centres undefined)	-2.2
CCc1cccc2c(=O)c(C(=O)NCCCOC)c[nH]c12	-5.7
COc1ccc(CCNC(=O)COC(=O)Cc2cc(OC)c(OC)c(OC)c2)cc1	-4.1
O=c1cc(CN2CCN(S(=O)(=O)/C=C/c3ccccc3)CC2)c2ccc(O)cc2o1	1.7
Cc1cccc(N2CCN(C(=O)/C=C/c3ccco3)CC2)c1C	6.3
CCCCn1nc(C(=O)OCC(=O)Nc2sccc2C(N)=O)c2ccccc2c1=O	-0.9
COc1ccnc(Oc2ccccc2)n1	-11
O=C1CCCC(O)=C1N=Nc1ccc2ncsc2c1	6.3
O=C(C1=C[C@H](c2ccc(C(F)(F)F)cc2)C[C@H](OCc2ccc(CO)cc2)O1)N1CCN(Cc2ccccc2)CC1	-12.1
COC(=O)c1sc(N)c(C(=O)OC)c1COC(=O)CNS(=O)(=O)c1ccc(C)cc1	11.4

SMILES	inhibition [%]
CN(c1ccccc1)S(=O)(=O)c1cc(C(=O)OCC(=O)N2CCN(C(=O)c3ccco3)CC2)ccc1Cl	-7.4
C=CCNC(=S)N1CCN(CCN=Cc2c(C)[nH]n(-c3ccc([N+](=O)[O-])cc3)c2=O)CC1	-6.4
CCC(C)N(C)C1CCN(C(=S)Nc2ccc(OC)cc2)CC1 (centres undefined)	-6.9
CCC(C)NC(=O)Cn1nc(C(F)(F)F)c2c1CCC2 (centres undefined)	-10.6
CCOc1ccc(-c2n[nH]c(C)c2-c2ccccn2)c(O)c1	-27.5
O=C(c1cc(Cl)cc(Cl)c1)N1CCC(=O)N(C(COCc2ccccc2)Cc2ccccc2)CC1 (centres undefined)	-2.4
COc1ccc(Cn2c(=O)cc(C)[nH]c2=S)cc1	9.8
Cc1ccc(Cl)cc1NC(=O)COC(=O)CC(C)(C)C	-16
CCc1ccc(N2CC(O)=C(c3nc4ccccc4c(=O)[nH]3)C2=N)cc1	-19.9
CC(C)c1cc(NCc2ccccn2)n2c(nc3ccccc32)c1C#N	-20.8
CC(C)[C@@H]1NC(=O)c2cc([N+](=O)[O-])cc(I)c2NCCC[C@@H](C(=O)NC(CC(=O)O)C(N)=O)NC(=O)[C@H](CO)NC1=O (some centres undefined)	6.3
Cc1ccc(-c2ccc(/C=N/NC(=O)CN3CCOCC3)o2)cc1[N+](=O)[O-]	-0.9
C/C(=N\NC(=O)C(N)=O)c1ccc2c(c1)OCCO2	-4.3
Cc1ccc(NC(=O)c2cccnc2C(=O)Nc2ccc(C)cc2)cc1	-4.3
Cc1ccc(CN2CCN(Cc3cccc(C)n3)CC2CCO)cc1 (centres undefined)	-23.9
CCN(CC)c1ccc(C(=O)c2cnc(/N=C/N(C)C)s2)cc1	11.8
CC(C)CNC(=O)C(=O)Nc1ccc(N(C)C)cc1	-7.9
O=C(CSc1nnc(-c2ccc([N+](=O)[O-])cc2)o1)Nc1ccccn1	-24.6
CCO[C@@H]1OC(C(N)=O)=C[C@H](c2ccc(Br)cc2)[C@H]1CCCO	-2
